In brackets after ≈: the same amount, converted by molar mass. Activity calls are given as the source filed them. The rule behind the calls is not given here.
Legend:
Mycobacterium avium [1] = experiment: Antimycobacterial activity against isoniazid, rifampicin, ethambutol and ofloxacin-resistant Mycobacterium avium My 330/88 after 21 days; type: functional; settings: My 330/88, 504 h
Summary of the method: (§1)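 Micromethod MIC in Šula's semisynthetic medium at 37 °C. Compounds added in DMSO at 1000 down to 0.032 µmol/L. Isoniazid standard in sterile water at 0.5–250 µmol/L. Inocula: H37Rv 10^3, M. avium 10^5, M. kansasii 10^4. Read at 14 and 21 d, plus 7 d for M. kansasii.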

Mycobacterium avium [2] = experiment: Antimycobacterial activity against isoniazid, rifampicin, ethambutol and ofloxacin-resistant Mycobacterium avium My 330/88 after 14 days; type: functional; settings: My 330/88, 336 h; summary of the method: as §1
[3] = system: Mycobacterium tuberculosis; experiment: Antimycobacterial activity against Mycobacterium tuberculosis H37Rv My 331/88 after 21 days; type: functional; settings: H37Rv My 331/88, 504 h; summary of the method: as §1
[4] = system: Mycobacterium tuberculosis; experiment: Antimycobacterial activity against Mycobacterium tuberculosis H37Rv My 331/88 after 14 days; type: functional; settings: H37Rv My 331/88, 336 h; summary of the method: as §1
[5] = system: Trichophyton mentagrophytes; experiment: Antifungal activity against Trichophyton mentagrophytes 445 after 120 hrs by broth microdilution method; type: functional; settings: Trichophyton mentagrophytes, 445, 120 h
Summary of the method: (§2)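 Filamentous dermatophyte tested by broth microdilution in RPMI 1640 with glutamine, fluconazole as reference. Value expressed as IC50 relative to growth control. Read at 72 and 120 h.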

[6] = system: Trichophyton mentagrophytes; experiment: Antifungal activity against Trichophyton mentagrophytes 445 after 72 hrs by broth microdilution method; type: functional; settings: Trichophyton mentagrophytes, 445, 72 h; summary of the method: as §2
Lichtheimia corymbifera [7] = experiment: Antifungal activity against Absidia corymbifera 272 after 48 hrs by broth microdilution method; type: functional; settings: Lichtheimia corymbifera, 272, 48 h
Summary of the method: (§3)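 Broth microdilution in RPMI 1640 with glutamine, fluconazole as reference. For yeasts, MIC is ≥80% growth reduction (IC80) versus control. For filamentous fungi, the value is expressed as IC50. Readings at 24 and 48 h.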

Lichtheimia corymbifera [8] = experiment: Antifungal activity against Absidia corymbifera 272 after 24 hrs by broth microdilution method; type: functional; settings: Lichtheimia corymbifera, 272, 24 h; summary of the method: as §3
Aspergillus fumigatus [9] = experiment: Antifungal activity against Aspergillus fumigatus 231 after 48 hrs by broth microdilution method; type: functional; settings: Aspergillus fumigatus, 231, 48 h; summary of the method: as §3
Aspergillus fumigatus [10] = experiment: Antifungal activity against Aspergillus fumigatus 231 after 24 hrs by broth microdilution method; type: functional; settings: Aspergillus fumigatus, 231, 24 h; summary of the method: as §3
Trichosporon asahii [11] = experiment: Antifungal activity against Trichosporon asahii 1188 after 48 hrs by broth microdilution method; type: functional; settings: Trichosporon asahii, 1188, 48 h; summary of the method: as §3
Trichosporon asahii [12] = experiment: Antifungal activity against Trichosporon asahii 1188 after 24 hrs by broth microdilution method; type: functional; settings: Trichosporon asahii, 1188, 24 h; summary of the method: as §3
Pichia kudriavzevii [13] = experiment: Antifungal activity against Candida krusei E28 after 48 hrs by broth microdilution method; type: functional; settings: E28, 48 h; summary of the method: as §3
Pichia kudriavzevii [14] = experiment: Antifungal activity against Candida krusei E28 after 24 hrs by broth microdilution method; type: functional; settings: E28, 24 h; summary of the method: as §3
Candida albicans [15] = experiment: Antifungal activity against Candida albicans ATCC 44859 after 48 hrs by broth microdilution method; type: functional; settings: ATCC 44859, 48 h; summary of the method: as §3
Candida albicans [16] = experiment: Antifungal activity against Candida albicans ATCC 44859 after 24 hrs by broth microdilution method; type: functional; settings: ATCC 44859, 24 h; summary of the method: as §3
Nakaseomyces glabratus = experiment: Antifungal activity against Candida glabrata 20/I at 500 micromol/L after 24 to 48 hrs by broth microdilution method; type: functional, organism-based; summary of the method: as §3
Candida tropicalis = experiment: Antifungal activity against Candida tropicalis 156 at 500 micromol/L after 24 to 48 hrs by broth microdilution method; type: functional, organism-based; summary of the method: as §3
Pseudomonas aeruginosa = experiment: Antibacterial activity against Pseudomonas aeruginosa CCM 1961 at 500 micromol/L after 24 to 48 hrs by broth microdilution method; type: functional, organism-based
Summary of the method: (§4)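 Broth microdilution in Mueller–Hinton broth, compounds dissolved in DMSO, tested over a dilution series from 500 downward. MIC taken as ≥95% growth reduction (IC95) versus drug-free control. Benzylpenicillin comparator. Readings at 24 and 48 h.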

Klebsiella pneumoniae [17] = experiment: Antibacterial activity against ESBL-positive Klebsiella pneumoniae J 14368/08 at 500 micromol/L after 24 to 48 hrs by broth microdilution method; type: functional, organism-based; summary of the method: as §4
Klebsiella pneumoniae [18] = experiment: Antibacterial activity against Klebsiella pneumoniae D 11750/08 at 500 micromol/L after 24 to 48 hrs by broth microdilution method; type: functional, organism-based; summary of the method: as §4
Escherichia coli = experiment: Antibacterial activity against Escherichia coli CCM 4517 at 500 micromol/L after 24 to 48 hrs by broth microdilution method; type: functional, organism-based; summary of the method: as §4
Enterococcus sp. = experiment: Antibacterial activity against Enterococcus sp. J 14365/08 at 500 micromol/L after 24 to 48 hrs by broth microdilution method; type: functional, organism-based; summary of the method: as §4
[19] = system: Staphylococcus epidermidis; experiment: Antibacterial activity against Staphylococcus epidermidis H 6966/08 after 48 hrs by broth microdilution method; type: functional; settings: H 6966/08, 48 h; summary of the method: as §4
[20] = system: Staphylococcus epidermidis; experiment: Antibacterial activity against Staphylococcus epidermidis H 6966/08 after 24 hrs by broth microdilution method; type: functional; settings: H 6966/08, 24 h; summary of the method: as §4
Staphylococcus aureus [21] = experiment: Antibacterial activity against methicillin-resistant Staphylococcus aureus H 5996/08 after 48 hrs by broth microdilution method; type: functional; settings: H 5996/08, 48 h; summary of the method: as §4
Staphylococcus aureus [22] = experiment: Antibacterial activity against methicillin-resistant Staphylococcus aureus H 5996/08 after 24 hrs by broth microdilution method; type: functional; settings: H 5996/08, 24 h; summary of the method: as §4
Staphylococcus aureus [23] = experiment: Antibacterial activity against Staphylococcus aureus CCM 4516/08 after 48 hrs by broth microdilution method; type: functional; settings: CCM 4516/08, 48 h; summary of the method: as §4
Staphylococcus aureus [24] = experiment: Antibacterial activity against Staphylococcus aureus CCM 4516/08 after 24 hrs by broth microdilution method; type: functional; settings: CCM 4516/08, 24 h; summary of the method: as §4
Mycobacterium kansasii [25] = experiment: Antimycobacterial activity against Mycobacterium kansasii 6509/96 after 21 days; type: functional; settings: 6509/96, 504 h; summary of the method: as §1
Mycobacterium kansasii [26] = experiment: Antimycobacterial activity against Mycobacterium kansasii 6509/96 after 14 days; type: functional; settings: 6509/96, 336 h; summary of the method: as §1
Mycobacterium kansasii [27] = experiment: Antimycobacterial activity against Mycobacterium kansasii 6509/96 after 7 days; type: functional; settings: 6509/96, 168 h; summary of the method: as §1
Mycobacterium kansasii [28] = experiment: Antimycobacterial activity against Mycobacterium kansasii My 235/80 after 21 days; type: functional; settings: My 235/80, 504 h; summary of the method: as §1
Mycobacterium kansasii [29] = experiment: Antimycobacterial activity against Mycobacterium kansasii My 235/80 after 14 days; type: functional; settings: My 235/80, 336 h; summary of the method: as §1
HepG2 = experiment: Cytotoxicity against human HepG2 cells after 24 hrs by CellTiter assay; type: cell-based; settings: HepG2, 24 h
Summary of the method: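 HepG2 cells (passage 27–33) in MEM with 10% FBS, L-glutamine and NEAA, seeded at 1×10^4 per well. Treated next day with compounds at 0.1–100 µM (or 0.1–25 µmol/L), triplicates, <1% DMSO, for 24 h at 37 °C, 5% CO2. MTS reagent added for 2 h, absorbance read at 490 nm. IC50 taken against untreated (100%) and 10% DMSO (0%) controls.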

Mycobacterium kansasii [30] = experiment: Antimycobacterial activity against Mycobacterium kansasii My 235/80 after 7 days; type: functional; settings: My 235/80, 168 h; summary of the method: as §1

Row | Structure (SMILES) | MIC (Mycobacterium avium [1]) | MIC (Mycobacterium avium [2]) | MIC [3] | MIC [4] | MIC50 [5] | MIC50 [6] | MIC50 (Lichtheimia corymbifera [7]) | MIC50 (Lichtheimia corymbifera [8]) | MIC50 (Aspergillus fumigatus [9]) | MIC50 (Aspergillus fumigatus [10]) | MIC80 (Trichosporon asahii [11]) | MIC80 (Trichosporon asahii [12]) | MIC80 (Pichia kudriavzevii [13]) | MIC80 (Pichia kudriavzevii [14]) | MIC80 (Candida albicans [15]) | MIC80 (Candida albicans [16]) | Activity (Nakaseomyces glabratus) | Activity (Candida tropicalis) | Activity (Pseudomonas aeruginosa) | Activity (Klebsiella pneumoniae [17]) | further results
1 | CCOP(=O)(OCC)Oc1ccc(Br)cc1C(=O)Nc1ccc(Br)cc1 | 8 µM (≈ 4.06 µg/mL) | 8 µM (≈ 4.06 µg/mL) | 2 µM (≈ 1.01 µg/mL) | 2 µM (≈ 1.01 µg/mL) | 3.9 µM (≈ 1.98 µg/mL) | 3.9 µM (≈ 1.98 µg/mL) | 125 µM (≈ 63.4 µg/mL) | 125 µM (≈ 63.4 µg/mL) | 500 µM (≈ 254 µg/mL) | 500 µM (≈ 254 µg/mL) | 62.5 µM (≈ 31.7 µg/mL) | 62.5 µM (≈ 31.7 µg/mL) | 125 µM (≈ 63.4 µg/mL) | 125 µM (≈ 63.4 µg/mL) | > 500 µM | > 500 µM | inactive | inactive | inactive | inactive | Activity (Klebsiella pneumoniae [18]): inactive; Activity (Escherichia coli): inactive; Activity (Enterococcus sp.): inactive; MIC95 [19]: 1.95 µM (≈ 0.989 µg/mL); MIC95 [20]: 1.95 µM (≈ 0.989 µg/mL); MIC95 (Staphylococcus aureus [21]): 3.9 µM (≈ 1.98 µg/mL); MIC95 (Staphylococcus aureus [22]): 3.9 µM (≈ 1.98 µg/mL); MIC95 (Staphylococcus aureus [23]): 7.81 µM (≈ 3.96 µg/mL); MIC95 (Staphylococcus aureus [24]): 7.81 µM (≈ 3.96 µg/mL); MIC (Mycobacterium kansasii [25]): 4 µM (≈ 2.03 µg/mL); MIC (Mycobacterium kansasii [26]): 4 µM (≈ 2.03 µg/mL); MIC (Mycobacterium kansasii [27]): 4 µM (≈ 2.03 µg/mL); MIC (Mycobacterium kansasii [28]): 4 µM (≈ 2.03 µg/mL); MIC (Mycobacterium kansasii [29]): 4 µM (≈ 2.03 µg/mL); IC50 (HepG2): 5.6 µM; MIC (Mycobacterium kansasii [30]): 2 µM (≈ 1.01 µg/mL)
2 | CCOP(=O)(OCC)Oc1ccc(Cl)cc1C(=O)Nc1ccc(C(F)(F)F)cc1 | 4 µM (≈ 1.81 µg/mL) | 4 µM (≈ 1.81 µg/mL) | 1 µM (≈ 0.452 µg/mL) | 1 µM (≈ 0.452 µg/mL) | 31.2 µM (≈ 14.1 µg/mL) | 31.2 µM (≈ 14.1 µg/mL) | > 250 µM | > 250 µM | > 250 µM | > 250 µM | 250 µM (≈ 113 µg/mL) | 125 µM (≈ 56.5 µg/mL) | > 250 µM | 125 µM (≈ 56.5 µg/mL) | > 250 µM | 125 µM (≈ 56.5 µg/mL) | inactive | inactive | inactive | inactive | Activity (Klebsiella pneumoniae [18]): inactive; Activity (Escherichia coli): inactive; Activity (Enterococcus sp.): inactive; MIC95 [19]: 31.2 µM (≈ 14.1 µg/mL); MIC95 [20]: 31.2 µM (≈ 14.1 µg/mL); MIC95 (Staphylococcus aureus [21]): 62.5 µM (≈ 28.2 µg/mL); MIC95 (Staphylococcus aureus [22]): 62.5 µM (≈ 28.2 µg/mL); MIC95 (Staphylococcus aureus [23]): 31.2 µM (≈ 14.1 µg/mL); MIC95 (Staphylococcus aureus [24]): 31.2 µM (≈ 14.1 µg/mL); MIC (Mycobacterium kansasii [25]): 2 µM (≈ 0.904 µg/mL); MIC (Mycobacterium kansasii [26]): 2 µM (≈ 0.904 µg/mL); MIC (Mycobacterium kansasii [27]): 2 µM (≈ 0.904 µg/mL); MIC (Mycobacterium kansasii [28]): 2 µM (≈ 0.904 µg/mL); MIC (Mycobacterium kansasii [29]): 2 µM (≈ 0.904 µg/mL); IC50 (HepG2): 2.33 µM; MIC (Mycobacterium kansasii [30]): 1 µM (≈ 0.452 µg/mL)

— ChEMBL document CHEMBL3102784, “Salicylanilide diethyl phosphates: synthesis, antimicrobial activity and cytotoxicity” (Bioorg Med Chem, 2014)
